Experimental findings from BindingDB's records for doi:10.1016/j.bmc.2014.05.061 (Academy of Sciences of The Czech Republic, 2014) are described below.

The assay deals with Glutamate carboxypeptidase 2 (Homo sapiens, UniProt Q04609). As to the kind of experiment: Inhibition of human recombinant N-terminal Avi-tagged glutamate carboxypeptidase 2 extracellular domain (44 to 750 amino acids) using pteroyl-di-L-glutamate substrate by HPLC method. In short, it runs like this:
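Avi-GCPII (0.2 ng) in 25 mM Bis-Tris propane, 150 mM NaCl, 0.001% octaethylene glycol monododecyl ether, pH 7.4, preincubated with inhibitor (ten concentrations) 5 min at 37 °C. Reaction started with pteroyl-di-L-glutamate (20 µl of 4 µM stock), run 20 min at 37 °C, stopped with 2-PMPA. Substrate and product separated by isocratic HPLC, detected at 281 nm; IC50 from full curves, Ki mean ± SD, duplicate or triplicate.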

Sequence of Glutamate carboxypeptidase 2 (Q04609 whole entry, the tested form may be a part): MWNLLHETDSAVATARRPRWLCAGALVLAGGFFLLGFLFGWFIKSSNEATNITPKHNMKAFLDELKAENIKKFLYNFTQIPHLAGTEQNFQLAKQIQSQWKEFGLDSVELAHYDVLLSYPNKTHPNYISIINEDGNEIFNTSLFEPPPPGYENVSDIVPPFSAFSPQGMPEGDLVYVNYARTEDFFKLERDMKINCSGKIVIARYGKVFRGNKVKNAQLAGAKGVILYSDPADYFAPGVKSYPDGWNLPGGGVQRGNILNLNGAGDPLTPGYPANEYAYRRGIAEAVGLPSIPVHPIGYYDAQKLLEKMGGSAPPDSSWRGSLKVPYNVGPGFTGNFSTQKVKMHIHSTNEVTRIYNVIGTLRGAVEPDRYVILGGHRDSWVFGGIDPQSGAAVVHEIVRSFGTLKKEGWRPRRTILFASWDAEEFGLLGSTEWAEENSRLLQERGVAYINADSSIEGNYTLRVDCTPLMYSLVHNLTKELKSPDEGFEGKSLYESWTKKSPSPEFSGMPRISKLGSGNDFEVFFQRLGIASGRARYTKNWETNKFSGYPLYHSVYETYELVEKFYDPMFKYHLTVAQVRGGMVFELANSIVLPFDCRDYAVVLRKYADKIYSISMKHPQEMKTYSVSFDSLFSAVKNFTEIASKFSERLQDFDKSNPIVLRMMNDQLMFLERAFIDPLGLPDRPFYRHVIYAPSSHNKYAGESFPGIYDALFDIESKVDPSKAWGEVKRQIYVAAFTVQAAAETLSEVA

For the compound `O=C(O)CC[C@H](NC(=O)N[C@@H](CCCCNC(=O)Nc1ccc(Br)cc1OCCNC(=O)CCOCCOCCOCCOCCOCCOCCOCCOCCOCCOCCOCCOCCNC(=O)CCCC[C@@H]1SC[C@@H]2NC(=O)N[C@@H]21)C(=O)O)C(=O)O`, the inhibition constant Ki is 0.221 nM.

As usually defined, the Ki is a dissociation constant, usually derived from enzyme kinetics or from competition with a known ligand.
